Laboratory results taken from ChEMBL document CHEMBL1130047, “Synthesis, structure, and antiproliferative activity of selenophenfurin, an inosine 5'-monophosphate dehydrogenase inhibitor analogue of selenazofurin” (J Med Chem, 1997).

Tests used:
5637 = test: Compound was tested for antiproliferative activity against 5637, human bladder carcinoma cell line; format: functional, cell-based
How it was run: (§1)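 Exponentially growing solid-tumour-derived cells were seeded at 5 × 10⁴ cells/mL and left to adhere for 16 h before drug addition, across a range of concentrations. Growth was expressed as % of untreated controls, and IC50 (concentration reducing cell viability by 50%) was obtained by linear regression.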

CHO-K1 [1] = test: Compound was tested for antiproliferative activity against CHO-K1, Chinese hamster ovary; format: functional, cell-based; settings: Cricetulus griseus; how it was run: as §1
CCRF-SB [2] = test: (§2) Compound was tested for antiproliferative activity against CCRF-SB, human acute B-lymphoblastic leukemia; format: functional, cell-based
How it was run: (§3)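 Exponentially growing cells were seeded at 1 × 10⁵ cells/mL in growth medium and exposed to various compound concentrations for 96 h at 37 °C. Viability was read by MTT. Growth at each concentration was taken as % of untreated controls, and IC50 (concentration reducing viability by 50%) was derived by linear regression.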

CCRF-CEM [3] = test: (§4) Compound was tested for antiproliferative activity against CCRF-CEM, human acute T-lymphoblastic leukemia; format: functional, cell-based; how it was run: as §3
HT-29 = test: Compound was tested for antiproliferative activity against HT29, human colon adenocarcinoma; format: functional, cell-based; how it was run: as §1
HeLa = test: Compound was tested for antiproliferative activity against HeLa, human cervix carcinoma; format: functional, cell-based; how it was run: as §1
[4] = molecular target: T1, Inosine-5'-monophosphate dehydrogenase (IMPDH) (Homo sapiens) (UniProt P20839+P12268); test: Compound was tested for its effect on IMPDH (Inosine 5`-monophosphate dehydrogenase) activity in K562 cells; format: functional, cell-based; settings: scale: (nM of XMP formed) hr-1
How it was run: (§5)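 Log-phase K562 cells (1 × 10⁶ cells/mL) were given 10 µM agent or saline for 2 h at 37 °C. They were then washed and lysed in Tris-HCl pH 7.4/NaCl/MgCl₂/0.5% NP-40/aprotinin, and the 13000g supernatant served as enzyme. The reaction ran 30 min at 37 °C, stopped by heating at 95 °C for 1 min. Radioactivity was trapped in KOH and counted by scintillation, giving nmol XMP/mg protein/h and % inhibition against saline.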

K562 [5] = test: Compound was tested for its influence on the GDP (guanosine diphosphate) ribonucleotide level in K562 cells; format: functional, Homo sapiens
How it was run: (§6)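 K562 cells in culture (1 × 10⁷) were incubated with 10 µM agent or saline for 2 h at 37 °C, then washed with cold saline. Extraction used cold 10% trichloroacetic acid, followed by neutralisation with 0.5 M tri-n-octylamine in freon. Nucleotides were measured by HPLC on a strong anion-exchange (SAX) column, with levels in nmol/g and % of saline control.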

K562 [6] = test: Compound was tested for its influence on the GMP (guanosine monophosphate) ribonucleotide level in K562 cells; format: functional, Homo sapiens; how it was run: as §6
K562 [7] = test: Compound was tested for its influence on the GTP (guanosine triphosphate) ribonucleotide level in K562 cells; format: functional, Homo sapiens; how it was run: as §6
K562 [8] = test: Compound was tested for its influence on the IMP (Inosine 5`-monophosphate) ribonucleotide level in K562 cells; format: functional, Homo sapiens
How it was run: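 K562 cells (1 × 10⁷) given 10 µM agent or saline for 2 h at 37 °C, washed in cold saline, extracted with cold 10% trichloroacetic acid, neutralized with 0.5 M tri-n-octylamine in freon; IMP measured by strong anion-exchange HPLC, reported as percent of saline control (control in nmol/g).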

K562 [9] = test: (§7) Compound was tested for antiproliferative activity against K562, human erythroid leukemia; format: functional, cell-based; how it was run: as §3
MOLT-4 [10] = test: (§8) Compound was tested for antiproliferative activity against MOLT-4, human acute T-lymphoblastic leukemia; format: functional, cell-based; how it was run: as §3
L1210 [11] = test: (§9) Compound was tested for antiproliferative activity against L1210, murine lymphocytic leukemia; format: functional, cell-based; settings: Mus musculus; how it was run: as §3
Raji = test: Compound was tested for antiproliferative activity against Raji, human Burkitt lymphoma; format: functional, cell-based; how it was run: as §3
WIL2-NS = test: Compound was tested for antiproliferative activity against Wil2-NS, human splenic lymphoblastoid cells; format: functional, cell-based; how it was run: as §3
[12] = molecular target: T1, Inosine-5'-monophosphate dehydrogenase (IMPDH) (Homo sapiens); test: (§10) Compound was tested for its inhibition against IMPDH from human myelogenous leukemia in K562 cells; format: functional, cell-based; settings: concentration not given here; how it was run: as §5
ACHN = test: Compound was tested for antiproliferative activity against ACHN, human renal adenocarcinoma; format: functional, cell-based; how it was run: as §1
CHO-K1 [13] = test: Compound was tested for antiproliferative activity against CHO-K1, Chinese hamster ovary cells; format: functional, cell-based; settings: Cricetulus griseus
How it was run: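 Solid tumor-derived adherent cells seeded at 5 × 10⁴ cells/mL in exponential growth, allowed 16 h to attach before drug addition; viability by MTT method. Growth expressed as percent of untreated controls, IC50 obtained by linear regression.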

CCRF-SB [14] = test: as §2; format: functional, cell-based; remark: listed apart in the source
How it was run: (§11)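 Suspension leukemia/lymphoma cells in exponential growth resuspended at 1 × 10⁵ cells/mL in growth medium with various compound concentrations; viability read by MTT after 96 h at 37 °C. Growth given as percentage of untreated controls; IC50 (concentration reducing viability 50%) from linear regression.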

CCRF-CEM [15] = test: as §4; format: functional, cell-based; how it was run: as §11; remark: listed apart in the source
[16] = molecular target: T1, Inosine-5'-monophosphate dehydrogenase (IMPDH) (Homo sapiens); test: Compound was tested for its effect on IMPDH (Inosine 5`-monophosphate dehydrogenase) activity of K562 cells in culture.; format: functional, cell-based; settings: scale: (nM of XMP formed) hr-1
[17] = molecular target: T1, Inosine-5'-monophosphate dehydrogenase (IMPDH) (Homo sapiens); test: Compound was tested for its inhibition against IMPDH from human myelogenous leukemia K562 cells in culture.; format: functional, cell-based; settings: concentration not given here
K562 [18] = test: as §7; format: functional, cell-based; how it was run: as §11; remark: listed apart in the source
L1210 [19] = test: as §9; format: functional, cell-based; settings: Mus musculus; how it was run: as §11; remark: listed apart in the source
MOLT-4 [20] = test: as §8; format: functional, cell-based; how it was run: as §11; remark: listed apart in the source
[21] = molecular target: T1, Inosine-5'-monophosphate dehydrogenase (IMPDH) (Homo sapiens); test: Compound was tested for its effect on IMPDH (Inosine 5`-monophosphate dehydrogenase) activity in K562 cells in culture.; format: functional, cell-based; settings: scale: (nM of XMP formed) hr-1
[22] = molecular target: T1, Inosine-5'-monophosphate dehydrogenase (IMPDH) (Homo sapiens); test: as §10; format: functional, cell-based; settings: concentration not given here; remark: listed apart in the source
K562 [23] = test: Compound was tested for its influence on the IMP (Inosine 5`-monophosphate) ribonucleotide level of K562 cells in culture; format: functional, Homo sapiens; how it was run: as §6

T1 sequence (P20839 whole entry, looked up, other chains not shown): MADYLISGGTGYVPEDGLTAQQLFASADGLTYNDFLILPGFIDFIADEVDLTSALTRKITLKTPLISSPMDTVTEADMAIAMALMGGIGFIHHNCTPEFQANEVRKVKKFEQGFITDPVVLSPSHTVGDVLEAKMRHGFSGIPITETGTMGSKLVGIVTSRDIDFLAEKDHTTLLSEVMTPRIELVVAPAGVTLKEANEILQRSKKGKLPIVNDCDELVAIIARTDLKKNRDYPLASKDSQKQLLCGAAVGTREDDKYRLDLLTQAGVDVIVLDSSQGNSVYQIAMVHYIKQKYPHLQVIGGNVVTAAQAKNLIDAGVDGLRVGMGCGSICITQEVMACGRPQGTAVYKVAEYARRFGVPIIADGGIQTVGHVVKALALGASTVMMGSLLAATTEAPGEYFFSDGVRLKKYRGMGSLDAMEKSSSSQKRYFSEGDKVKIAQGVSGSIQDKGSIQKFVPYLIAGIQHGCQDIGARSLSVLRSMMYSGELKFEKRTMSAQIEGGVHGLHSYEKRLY

Structure (SMILES)	IC50 5637 [µM]	IC50 (CHO-K1 [1]) [µM]	IC50 (CCRF-SB [2]) [µM]	IC50 (CCRF-CEM [3]) [µM]	IC50 (HT-29) [µM]	IC50 (HeLa) [µM]	IMPDH activity [4]	Control (K562 [5]) [%]	Control (K562 [6]) [%]	Control (K562 [7]) [%]	Control (K562 [8]) [%]	IC50 (K562 [9]) [µM]	IC50 (MOLT-4 [10]) [µM]	IC50 (L1210 [11]) [µM]	IC50 (Raji) [µM]	IC50 (WIL2-NS) [µM]	inhibition [12] [%]	IC50 (ACHN) [µM]	IC50 (CHO-K1 [13]) [µM]	IC50 (CCRF-CEM [15]) [µM]	also measured
NC(=O)c1c[se]c([C@@H]2O[C@H](CO)[C@@H](O)[C@H]2O)c1	1.2	2.9	0.9	0.3	3.5	6.4	1.06	61	0	42	1464	0.45	0.3	0.3	0.9	0.7	76	9.9			
NC(=O)c1csc([C@@H]2O[C@H](CO)[C@@H](O)[C@H]2O)n1 [TIAZOFURIN]	24				100	100		89	0	55	1033				8.2	5.7		> 100	6.4	10	IC50 (CCRF-SB [14]): 7.5 µM; IMPDH activity [16]: 2.07; inhibition [17]: 59%; IC50 (K562 [18]): 2.5 µM; IC50 (L1210 [19]): 2.9 µM; IC50 (MOLT-4 [20]): 5.2 µM
NC(=O)c1csc([C@@H]2O[C@H](CO)[C@@H](O)[C@H]2O)c1	17		6.4		40	90		66	0	60	703	2.3			8.7	5.8		79	55	3.5	IMPDH activity [21]: 2.62; inhibition [22]: 52%; IC50 (L1210 [19]): 1.7 µM; IC50 (MOLT-4 [20]): 2.9 µM
NC(=O)c1c[se]c([C@@H]2O[C@H](CO)[C@@H](O)[C@H]2O)n1	2.3	0.6	1.5	1.2	7.7	7.9	1.01	59	0	50		0.5	0.6	0.5	1.6	1.2	80	13.8			Control (K562 [23]): 1043%
